Assay outcomes from PubChem.
Sampled rows, rich in hits. Any-hit rate of the full collection: about 1.4%.
m-calpain inh = calpain II (pig) inhibition | purified calpain II, fluorogenic peptide substrate, 30 min | inhibition, % at 16 µM | 220,000 compounds, 0.37% hits;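 active means inhibition above about 50%, limit read from the data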
FXIa inh = factor XIa (human) inhibition; P03951; purified FXIa, Boc-Glu-Ala-Arg-AMC fluorogenic substrate; inhibition, % at 5 µM; 220,000 compounds, 0.14% hits; AID 798;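 active means inhibition of at least 40%; inactive means inhibition below 40%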;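 further: fluorescence of freed AMC excited at 355 nm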
Target sequence (P03951 19-387 limits assumed): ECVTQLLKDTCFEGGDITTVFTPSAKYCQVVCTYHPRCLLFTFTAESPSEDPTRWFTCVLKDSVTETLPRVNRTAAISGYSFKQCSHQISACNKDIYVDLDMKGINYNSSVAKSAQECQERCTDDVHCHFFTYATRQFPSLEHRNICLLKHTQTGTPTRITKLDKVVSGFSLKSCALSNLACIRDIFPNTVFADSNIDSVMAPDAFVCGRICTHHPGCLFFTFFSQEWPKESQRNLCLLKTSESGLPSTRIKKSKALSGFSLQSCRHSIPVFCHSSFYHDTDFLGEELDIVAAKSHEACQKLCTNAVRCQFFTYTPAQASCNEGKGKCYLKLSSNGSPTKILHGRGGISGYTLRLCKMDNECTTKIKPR
Target sequence (P03951 388-625 limits assumed): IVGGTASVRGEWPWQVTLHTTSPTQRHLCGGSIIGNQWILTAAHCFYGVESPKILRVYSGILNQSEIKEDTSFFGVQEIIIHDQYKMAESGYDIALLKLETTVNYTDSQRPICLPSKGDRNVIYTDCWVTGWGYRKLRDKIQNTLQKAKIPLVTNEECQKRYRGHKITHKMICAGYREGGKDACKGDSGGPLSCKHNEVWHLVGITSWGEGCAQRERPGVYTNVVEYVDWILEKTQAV
Thrombin inh = thrombin (human) inhibition. P00734. alpha-thrombin, Boc-VPR-AMC fluorogenic substrate cleavage. inhibition, % at 5 µM. 220,000 compounds, 0.26% hits. AID 1046;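 active means inhibition at or above 40%; inactive means inhibition below 40%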
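Material: Human alpha-thrombin protein | Buffer or medium: pH 7.5 Tris-saline with Tween 20 | Reagent: Boc-VPR-AMC substrate, 15 µM final | Schedule: Reaction at ambient temperature | Detection: AMC fluorescence at 355 nm excitation and 460 nm emission | Evaluation: Percent inhibition scaled between no-compound controls and no-enzyme blanks | Controls: no-compound enzyme wells and no-enzyme blanks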
hK5 inh = inhibitors of human kallikrein 5 | 210,000 compounds, 0.59% hits | recombinant hK5, fluorogenic AMC substrate cleavage | inhibition, % at 5 µM | AID 873;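 active means inhibition of 40% or more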
Furin inhibitor = inhibitors of human furin; 220,000 compounds, 0.061% hits; inhibition, % at 20 µM or 30 µM; AID 463115; purified furin, fluorogenic substrate cleavage; in the data active means inhibition above about 25%
FXIIa inh 1536 = inhibitors of human coagulation factor XIIa; P00748; purified FXIIa, Boc-QGR-AMC fluorogenic substrate, 2 h; inhibition, % at 5 µM; 220,000 compounds, 0.3% hits; in the data active means inhibition above about 40%
Hits are given with their value; i = inactive; nt = no result given.

SMILES | m-calpain inh | FXIa inh | Thrombin inh | hK5 inh | Furin inhibitor | FXIIa inh 1536
CCc1cc2c(=O)n(Cc3ccccc3)c(SC3CCOC3=O)nc2s1 (stereo unspecified) | 53.9 | i | i | nt | i | i
CCc1nnc(NC(=O)CSc2ncc(-c3ccccc3)[nH]2)s1 | i | i | i | 62.9 | i | i
CCCCOCCCNC(=O)c1ccc(NC(C)=O)cc1 | i | i | i | i | i | i
Clc1ccc2oc(-c3ccccc3)cc(=NCCCN3CCOCC3)c2c1 | i | i | 52 | i | i | i
COc1ccc(OC)c(NC(=O)CSc2nc3ccccc3c3nc4ccccc4n23)c1 | 70 | i | i | i | i | i
CCOC(=O)c1cc(C(=O)OCC)c2cc(Br)ccc2n1 | i | i | i | i | i | i
COc1ccc(S(=O)(=O)NNC(=O)c2ccccc2-n2cccc2)cc1 | i | i | i | i | i | i
COc1ncnc2c1oc1nc(CC(C)C)c3c(c12)CC(C)(C)OC3 | i | i | i | i | i | i
CCOc1cc(NC(=O)c2ccccn2)c(OCC)cc1NC(=O)c1cccc(C)c1 | i | i | i | i | i | i
CC12CN3CC(=O)N4CC5(C)CN(CC(C)(C4)C5=O)C(=O)CN(C1)CC(C)(C3)C2=O | i | i | i | i | i | i
O=C(CCC1CCCCC1)NCc1ccc(F)cc1 | i | i | i | i | i | i
CC(C)Oc1ccc(CNC(=S)N/N=C/c2ccc([N+](=O)[O-])cc2)cc1 | i | i | i | i | i | 53.3
O=[N+]([O-])c1cccc(-c2cc3cccc[n+]3cc2-c2cccc([N+](=O)[O-])c2)c1 | i | i | i | 46 | i | i
COc1ccccc1NC(=O)CSc1nnnn1C | i | i | i | i | i | 59
Cc1ccc(NC2(C#N)C(=O)Nc3ccccc32)cc1C (stereo unspecified) | i | i | i | i | i | i
CC(C)=CCC/C(C)=C/CC/C(C)=N/O | i | i | i | i | i | 40.2
O=C1OC(Nc2ccc(F)c([N+](=O)[O-])c2)c2ccccc21 (stereo unspecified) | i | 44 | 50 | i | i | i
O=C(NCc1cccnc1)C1CCC(CNS(=O)(=O)c2ccc(Cl)cc2)CC1 (stereo unspecified) | 55 | i | i | i | i | i
O=C(Nc1nc(-c2cccs2)cs1)c1ccco1 | i | i | 62 | i | i | i
COc1ccc(CNC(=O)C2CCN(S(=O)(=O)c3ccc(-c4nn[nH]n4)cc3)CC2)cc1 | 50.9 | i | i | i | i | i
CCCOc1cccc(OCCSc2nc(C)cc(=O)[nH]2)c1 | i | i | i | i | i | i
O=C(C1=C[C@@H](c2coc3ccccc3c2=O)C[C@@H](OCc2ccc(CO)cc2)O1)N1CCCCCCC1 | i | i | i | i | i | i
N#Cc1nc(Cc2cccc3ccccc23)oc1NCc1ccco1 | i | i | i | i | i | i
CCCCNC(=O)CSc1nc(N)c(C(=O)Nc2ccc(OC)cc2)s1 | i | i | i | i | i | i
C/C(=N\Nc1nccnc1Cl)c1ccc([N+](=O)[O-])cc1 | i | i | i | i | i | i
SMILES | m-calpain inh | FXIa inh | Thrombin inh | hK5 inh | Furin inhibitor | FXIIa inh 1536
Cc1cc(C)n(CCCNC(=O)c2ccc(S(=O)(=O)NCc3ccco3)cc2)n1 | i | i | i | i | i | i
COc1cccc(CN2CCN(Cc3ccc(C)o3)CC2CCO)c1 (stereo unspecified) | i | i | i | i | i | i
O=C(CSc1nc2cccnc2n1Cc1ccccc1)N1CCCC1 | i | i | i | 46 | i | i
COc1cc(S(=O)(=O)Nc2ncccc2C)c(OC)cc1Cl | i | i | i | i | 28 | i
Cc1ccccc1NC(=O)c1ccc(NC(=O)C2CC(=O)OC23CCCCC3)cc1 (stereo unspecified) | i | i | 64 | i | i | i
CC(C)c1onc(C(=O)Nc2cccc(O)c2)c1[N+](=O)[O-] | i | i | i | i | i | i
O=C(CNCc1ccc(Cl)cc1)Nc1ccc2c(c1)OCCO2 | i | i | i | i | i | i
CCOC(=O)CNC(=O)Cc1ccc(OC)cc1 | i | i | i | i | i | 43
CC1(C)CC(=O)C=C(NNC(=O)c2cccnc2)C1 | i | i | i | 64.7 | i | i
CC(C)Sc1nnc([C@@H]2CCCN2C(=O)OC(C)(C)C)o1 | i | i | i | i | i | i
O=C(O)CSCc1ccc(Cl)cc1 | i | i | i | i | i | i
Cc1csc2c(N3CCN(C(=O)Nc4ccc(Cl)c(Cl)c4)CC3)ncnc12 | i | i | i | i | i | i
CCOC(=O)C1CCN(C(=S)Nc2ccc(CC)cc2)CC1 | i | i | i | i | i | i
Cc1cc(C)nc(SCC(=O)Nc2ncc(Cc3cccc(Cl)c3Cl)s2)n1 | i | i | i | i | i | i
CCOC(=O)Cc1csc(NC(=O)CCC(=O)O)n1 | i | i | i | i | i | i
Cn1nc(C(=O)Nc2nc(-c3ccc(F)cc3)cs2)ccc1=O | i | 105 | i | 61 | i | i
O=C(Nc1ccc(N2CCCCC2)c(Cl)c1)c1ccc(N2CCOCC2)c([N+](=O)[O-])c1 | i | i | i | 45 | i | i
CC(C)c1cc(C(=O)Nc2cccnc2)no1 | i | i | i | 45 | i | i
Cc1c(NC(=O)CN2CCCc3ccccc32)c(=O)n(-c2ccccc2)n1C | i | i | i | 144 | i | i
CCOc1ccc(N(CC(=O)Nc2ccc(C)c(C)c2)S(=O)(=O)c2c(C)noc2C)cc1 | i | i | i | i | i | i
Cc1ccc(C(=O)Nc2c(C)n(C)n(-c3ccccc3)c2=O)cc1S(=O)(=O)N1CCOCC1 | nt | nt | nt | nt | i | nt
OCCCCCN=c1cc(-c2ccccc2)oc2ccc(Cl)cc12 | i | i | 60 | 69 | i | i
S=C(NCc1ccc(Cl)cc1)NC1CCN(Cc2ccccc2)CC1 | 54.0 | i | i | nt | i | i
O=C(CC(=O)N/N=C/c1cccs1)NCc1ccccc1 | i | i | i | i | i | i
Cc1cc(Cl)c(S(=O)(=O)NCc2ccncc2)cc1OCC(N)=O | i | i | i | 54 | i | i
SMILES | m-calpain inh | FXIa inh | Thrombin inh | hK5 inh | Furin inhibitor | FXIIa inh 1536
Cc1csc(NC(=O)C2CCN(S(=O)(=O)c3ccc4c(c3)oc(=O)n4C)CC2)n1 | i | i | i | i | i | i
NC(=O)C1(N2CCCCC2)CCN(Cc2ccc(F)cc2)CC1 | i | i | i | 48.7 | i | i
CCOC(=O)Cc1csc(NC(=O)CC(C)(C)CC(=O)O)n1 | i | 59 | i | 50 | i | i
O=P(Cc1nnco1)(c1ccccc1)c1ccccc1 | i | i | i | i | i | i
O=C1C=C(c2ccc(Cl)cc2)OC2(CCCC2)O1 | i | i | i | i | 28.8 | i
CSc1nc(Sc2ccc(Cl)cc2)c2ccccc2n1 | i | i | i | 62 | i | i
